The results in this text go back to PubChem BioAssay.

The nature of assay [1]: inhibitors of TNFa-induced NFkB p65 translocation, primary screen, imaging, HUVEC, MLSMR starter and 10KST1 sets (AID 438).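 Further: compound added about 3h40 before a 20 min TNFalpha stimulation.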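 On inhibition: signal is the nuclear over cytoplasmic p65 intensity ratio per well.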 The conditions noted are these: HUVEC TNFa-induced p65 nuclear translocation; cell count: measured here: nuclei count (cytotoxicity indicator), at 2.08 µM; inhibition: at 2 µM, stronger effect = higher value, 0% TNFa-plus-vehicle, 100% no-TNFa wells.
The nature of assay [2]: inhibitors of mutant huntingtin aggregation, primary screen, imaging, exon1htt(103Q)mCFP cells, high-content imaging (AID 483;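 active means visual image review flags a hit and inhibition of aggregation exceeds 20%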;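 further: compound exposure lasted 3 days before fixation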;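 on nuclei count: percent of the per-plate median nuclei count of sample wells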). Conditions: exon1htt(103Q)mCFP cell line, aggregate imaging, at 2 µM; inhibition of aggregation: stronger effect = higher value; nuclei count: measured here: cell count, toxicity.
Assay [3] in a line: inhibitors of E-selectin induction by TNFa, primary screen, imaging, HUVEC, immunofluorescence, MLSMR starter and 10KST1 sets (AID 487;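 active means visually confirmed hit in the image check and inhibition above 20%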;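 on inhibition: signal is fraction of cell area covered by stained E-selectin grains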;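 on nuclei count: 100% = median nuclei count of all wells on the same plate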). The conditions noted are these: HUVEC TNFalpha-induced E-selectin immunofluorescence imaging, at 2 µM; inhibition: stronger effect = higher value; nuclei count: measured here: cell number, toxicity.
For assay [4], the target named is Voltage-gated potassium channel subunit beta-2 (Rattus norvegicus) (UniProt P62483). The assay is described as follows: KvBeta enzyme negative modulators, primary screen, biochemical, NADPH fluorescence (AID 622;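 active means fluorescence slope higher than the sample average by over 3 SD, cut at about -0.22 in these data, passing the limit was not always enough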;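 further: slope of raw intensity against log time taken from 70 to 1610 s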). Conditions: recombinant KvBeta, 4-cyanobenzaldehyde reduction, at 10 µM, stronger effect = higher value.
The target is the same in assay [5]. The assay can be described thus: KvBeta positive modulators, primary screen, biochemical, NADPH fluorescence (AID 623;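 active means NADPH fluorescence slope more negative than the mean of all samples by about 3 SD, 99.7% confidence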;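 further: fluorescence intensity change per second fitted from 20 to 320 s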). Conditions: Recombinant KvBeta, NADPH fluorescence decrease slope, 10 min; at 10 µM; stronger effect = lower value.
Assay [6] addresses Muscarinic acetylcholine receptor M4 (Homo sapiens) (UniProt P08173). The assay is described as follows: compounds altering M4/GIRK thallium flux, either direction, primary screen, M4 allosteric agonist project, cell-based, HEK293 M4/GIRK, BTC-AM (AID 625;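 active means fluorescence slope after compound addition differing from the mean of all tested samples at 99.7% confidence, mostly higher but some lower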;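 further: thallium influx through GIRK channels coupled to M4 in HEK293 cells with BTC-AM dye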). Conditions: at 10 µM, actives lie on both sides. The procedure, abridged:
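Assay system: HEK293 cells with M4 receptor and GIRK channels / Controls: carbachol and DMSO controls / Schedule: 1 h dye loading, 2 min kinetic read / Technique: kinetic fluorescence with BTC-AM dye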

The nature of assay [7]: inhibitors of Sendai virus-induced IRF3 signaling, primary screen, TLR/RLR signaling modifier project, cell-based, Sendai virus stimulus, luciferase, 10K MLSCN set (AID 602276;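 active means inhibition at or above 50% at 10 µM; inactive means inhibition below 50%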;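 further: firefly luciferase from ISG56 promoter only with Renilla not read in this screen; 0% = Sendai virus plus DMSO and 100% = medium plus DMSO without virus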). The conditions noted are these: HEK293 RL24 IRF3 luciferase reporter, at 10 µM, stronger effect = higher value. (Reporter assays use an easily measured gene product as a stand-in for the process of interest.)

A short description of assay [8]: inhibitors of poly I:C-induced TLR3 signaling, primary screen, cell-based, poly I:C stimulus, luciferase, 10K MLSCN set (AID 602277;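 active means inhibition of the reporter signal at or above 50%; inactive means inhibition below 50%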). The conditions noted are these: HEK293-TLR3 RL24 IRF3 luciferase reporter, at 10 µM, stronger effect = higher value.

Active and inactive are the calls of the source.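 How the source made its calls, unless noted: active means inhibition above 20% together with a positive visual image hit; inconclusive means visual image hit but inhibition not above 20%; inactive means no visual image hit.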

Chain of Voltage-gated potassium channel subunit beta-2 (Rattus norvegicus) (P62483 whole entry, looked up): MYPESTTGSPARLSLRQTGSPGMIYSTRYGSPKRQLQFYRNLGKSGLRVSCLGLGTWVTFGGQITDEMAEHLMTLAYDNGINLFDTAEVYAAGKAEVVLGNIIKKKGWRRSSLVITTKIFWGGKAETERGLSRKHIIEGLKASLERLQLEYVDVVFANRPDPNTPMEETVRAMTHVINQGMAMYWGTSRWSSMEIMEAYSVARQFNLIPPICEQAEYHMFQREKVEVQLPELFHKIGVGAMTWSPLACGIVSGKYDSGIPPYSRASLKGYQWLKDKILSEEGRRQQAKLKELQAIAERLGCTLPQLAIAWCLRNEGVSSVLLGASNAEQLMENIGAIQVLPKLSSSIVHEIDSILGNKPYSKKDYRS
Chain of Muscarinic acetylcholine receptor M4 (Homo sapiens) (P08173 whole entry, looked up): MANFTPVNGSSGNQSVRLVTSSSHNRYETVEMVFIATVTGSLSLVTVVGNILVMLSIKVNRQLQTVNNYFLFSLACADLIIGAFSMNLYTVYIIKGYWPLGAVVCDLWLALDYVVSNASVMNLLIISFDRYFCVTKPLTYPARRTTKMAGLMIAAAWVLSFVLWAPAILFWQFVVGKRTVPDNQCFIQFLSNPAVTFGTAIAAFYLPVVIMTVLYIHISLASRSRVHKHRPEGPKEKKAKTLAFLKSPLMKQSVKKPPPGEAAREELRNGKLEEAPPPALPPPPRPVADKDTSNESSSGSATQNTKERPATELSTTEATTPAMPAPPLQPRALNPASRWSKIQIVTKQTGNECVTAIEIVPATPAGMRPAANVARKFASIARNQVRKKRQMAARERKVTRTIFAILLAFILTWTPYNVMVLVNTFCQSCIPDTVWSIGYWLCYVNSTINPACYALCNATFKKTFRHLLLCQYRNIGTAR

`N#CCSCC(=O)Nc1ccc(F)cc1`: the cell count in assay [1] was 511. Besides, the inhibition in assay [1] is 4.1% (inactive); in assay [3], 10.5% (inactive); in assay [7], 13.5% (inactive); in assay [8], 26.3% (inactive). Besides, in assay [2], the inhibition of aggregation is -5.3% (inactive). Also, the nuclei count in assay [2] worked out at 108%; in assay [3], 99.2%. The values for the fluorescence slope in assay [4] and in assay [6] were -0.462 (inactive) and 0.00474 (inactive), respectively. Besides, the NADPH fluorescence slope in assay [5] was -5.6e-05 (inactive).

On to `Cc1cccc(OCC(=O)Nc2ccccc2N2CCN(C(=O)C(C)C)CC2)c1C`, for which the cell count in assay [1] was determined as 232. Moreover, the inhibition in assay [1] was -21.4% (inactive); in assay [3], -26.3% (inactive); in assay [7], 15.5% (inactive); in assay [8] it was 25.9% (inactive). The inhibition of aggregation in assay [2] was 6% (inactive). For the same compound, the nuclei count in assay [2] turned out to be 73.8%; in assay [3] it was 68.6%. For the same compound, the fluorescence slope was -0.585 (inactive) in assay [4] and 0.00511 (inactive) in assay [6]. Also, the NADPH fluorescence slope in assay [5] is -2.3e-05 (inactive).

Turning to `O=C(Nc1ccncc1)c1cncc(Br)c1`, in assay [1], the cell count amounted to 718. The inhibition in assay [1] was -3% (inactive); in assay [3], -153% (inactive); in assay [7], 1.8% (inactive); in assay [8] it was 0.632% (inactive). The inhibition of aggregation in assay [2] was -6.3% (inactive). In addition, the nuclei count in assay [2] amounted to 98%; in assay [3], 114%. Besides, the fluorescence slope in assay [4] was -0.243 (inactive); in assay [6] it was 0.00626 (inactive). Also, the NADPH fluorescence slope in assay [5] was -9.4e-06 (inactive).

On to `CC(=O)N(c1ccc(N(C(C)=O)S(=O)(=O)c2cccs2)cc1)S(=O)(=O)c1cccs1`, for which, in assay [1], the cell count was determined as 458. Further, the inhibition in assay [1] is 1.3% (inactive); in assay [3], -45.8% (inactive); in assay [7], 4.25% (inactive); in assay [8], 7.23% (inactive). Further, the inhibition of aggregation in assay [2] is 11.2% (inactive). Besides, the figures for the nuclei count in assay [2] and in assay [3] were 99.2% and 99.4%, respectively. The fluorescence slope is -0.472 (inactive) in assay [4] and 0.00408 (inactive) in assay [6]. For the same compound, the NADPH fluorescence slope in assay [5] was -0.000256 (inactive).

As for `CCC(=O)Nc1ccc(F)c(Cl)c1`, the cell count in assay [1] was determined as 292. Besides, the inhibition in assay [1] was 1.5% (inactive); in assay [3] it was -76% (inactive); in assay [7], 21.2% (inactive); in assay [8] it was 13.9% (inactive). The inhibition of aggregation in assay [2] is 7.9% (inactive). Besides, the nuclei count in assay [2] came out at 108%; in assay [3], 124%. Further, the fluorescence slope in assay [4] is -0.538 (inactive); in assay [6], 0.0059 (inactive). For the same compound, the NADPH fluorescence slope in assay [5] was 9.9e-07 (inactive).

For the compound `CCCn1c(SCC(=O)Nc2cc(C)on2)nc2c1c(=O)n(C)c(=O)n2C`, the cell count in assay [1] turned out to be 400. Besides, the inhibition in assay [1] is 6.8% (inactive); in assay [3] it was -36.6% (inactive); in assay [7], -5.89% (inactive); in assay [8] it was 0.557% (inactive). Also, the inhibition of aggregation in assay [2] was 3.2% (inactive). Moreover, the values for the nuclei count in assay [2] and in assay [3] were 95.2% and 152%, respectively. In addition, the results for the fluorescence slope in assay [4] and in assay [6] were -0.551 (inactive) and 0.00431 (inactive), respectively. The NADPH fluorescence slope in assay [5] was -2.8e-05 (inactive).

In the case of `Nc1nnc(Cc2ccc(Cl)cc2)s1`, in assay [1], the cell count was found to be 331. Also, the inhibition in assay [1] was 7.5% (inactive); in assay [3] it was -130% (inactive); in assay [7], 11.6% (inactive); in assay [8] it was 13% (inactive). The inhibition of aggregation in assay [2] was -4.2% (inactive). The nuclei count came out at 92.7% in assay [2] and 115% in assay [3]. Further, the figures for the fluorescence slope in assay [4] and in assay [6] were -0.483 (inactive) and 0.00532 (inactive), respectively. Besides, in assay [5], the NADPH fluorescence slope was -7.5e-05 (inactive).

With `c1nc(NCC2CCCO2)c2[nH]cnc2n1` (centres undefined), in assay [1], the cell count was determined as 349. Also, the inhibition in assay [1] was -12.5% (inactive); in assay [3], -27.3% (inactive); in assay [7], 13.9% (inactive); in assay [8] it was 16.7% (inactive). For the same compound, the inhibition of aggregation in assay [2] is 12.3% (inactive). Besides, the nuclei count amounted to 90.8% in assay [2] and 118% in assay [3]. In addition, the fluorescence slope was -0.483 (inactive) in assay [4] and 0.00434 (inactive) in assay [6]. Further, in assay [5], the NADPH fluorescence slope is 1.9e-05 (inactive).

Take `CCn1c(=O)cc(SCC(=O)N2CCOCC2)c2ccccc21`: the cell count in assay [1] stood at 460. Besides, the inhibition in assay [1] was -1.2% (inactive); in assay [3], -69.7% (inactive); in assay [7], 75.8% (active); in assay [8], 51.3% (active). In addition, the inhibition of aggregation in assay [2] is 0.4% (inactive). The nuclei count came to 115% in assay [2] and 120% in assay [3]. Besides, the fluorescence slope in assay [4] is -0.549 (inactive); in assay [6], 0.00553 (inactive). For the same compound, the NADPH fluorescence slope in assay [5] was -2.4e-05 (inactive).

As to `Cc1ccc(-c2nc(-c3cccnc3)no2)c(C)c1`, the cell count in assay [1] stood at 357. The inhibition was 4.2% (inactive) in assay [1], -54.5% (inactive) in assay [3], -33.6% (inactive) in assay [7] and -111% (inactive) in assay [8]. Moreover, the inhibition of aggregation in assay [2] was -8% (inactive). The nuclei count in assay [2] is 107%; in assay [3], 105%. The fluorescence slope was -0.571 (inactive) in assay [4] and 0.00802 (inactive) in assay [6]. In addition, the NADPH fluorescence slope in assay [5] is -3.5e-05 (inactive).

Turning to `COC(=O)c1sc(NC(=O)COc2ccccc2OC)nc1C`, in assay [1], the cell count was determined as 368. Besides, the inhibition is -4.7% (inactive) in assay [1], -153% (inactive) in assay [3], 9.11% (inactive) in assay [7] and 2.53% (inactive) in assay [8]. In addition, the inhibition of aggregation in assay [2] is -9.7% (inactive). Also, the results for the nuclei count in assay [2] and in assay [3] were 96.7% and 122%, respectively. The fluorescence slope was -0.229 (inactive) in assay [4] and 0.00636 (inactive) in assay [6]. Also, the NADPH fluorescence slope in assay [5] is -2.1e-05 (inactive).

With `CCOC(=O)c1cnn(-c2ncnc3c2cnn3Cc2ccccc2)c1N`, the cell count in assay [1] was 410. The inhibition was -4.6% (inactive) in assay [1], -19.2% (inactive) in assay [3], 17.2% (inactive) in assay [7] and 17.4% (inactive) in assay [8]. In addition, the inhibition of aggregation in assay [2] was 8.7% (inactive). For the same compound, the results for the nuclei count in assay [2] and in assay [3] were 100% and 118%, respectively. Also, the fluorescence slope is -0.51 (inactive) in assay [4] and 0.0057 (inactive) in assay [6]. Besides, the NADPH fluorescence slope in assay [5] is 1.3e-05 (inactive).

With `CCCOc1cc(C)c(S(=O)(=O)N2CCN(C)CC2)cc1C`, the cell count in assay [1] was determined as 443. Moreover, the inhibition in assay [1] was 10.6% (inactive); in assay [3], -11.9% (inactive); in assay [7], 7.65% (inactive); in assay [8] it was 10.4% (inactive). The inhibition of aggregation in assay [2] is 12.8% (inactive). Moreover, the nuclei count in assay [2] came out at 100%; in assay [3] it was 96.1%. Besides, the results for the fluorescence slope in assay [4] and in assay [6] were -0.57 (inactive) and 0.00349 (inactive), respectively. Moreover, in assay [5], the NADPH fluorescence slope was -3.7e-05 (inactive).

Regarding `CC1Cc2cc(/C(O)=C3/C(=O)C(=O)N(CCN4CCOCC4)C3c3cccc(O)c3)ccc2O1` (centres undefined), the cell count in assay [1] was determined as 576. Further, the inhibition in assay [1] was -2.7% (inactive); in assay [3], -18.4% (inactive); in assay [7] it was -19.1% (inactive); in assay [8], -6.57% (inactive). Further, the inhibition of aggregation in assay [2] was -17.8% (inactive). Moreover, the values for the nuclei count in assay [2] and in assay [3] were 105% and 94.9%, respectively. For the same compound, the fluorescence slope was -0.573 (inactive) in assay [4] and 0.00539 (inactive) in assay [6]. Moreover, the NADPH fluorescence slope in assay [5] is -8.9e-05 (inactive).

A word on the inhibition: it is the change of the read-out against control, counted positive when it falls.
